According to ChEMBL document CHEMBL1137455, “Replacement of the lactone moiety on podophyllotoxin and steganacin analogues with a 1,5-disubstituted 1,2,3-triazole via ruthenium-catalyzed click chemistry” (Bioorg Med Chem, 2007):
Active and inactive are the calls of the source. The calls are words filed in the database; no cut-off is given here.

How the values were obtained:
[1] = target: Tubulin (Homo sapiens) (UniProt P68371+Q9H4B7+P0DPH7+P68366+Q13509+Q71U36+P04350+Q3ZCM7+P07437+P68363+Q9BQE3+Q6PEY2+Q13885+Q9BVA1+Q9BUF5); assay: Induction of tubulin depolymerization after 16 hrs; format: protein-complex assay
In short: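 Cells treated 16 h with tubulin-disrupting agents; proteins harvested in presence of paclitaxel to fix polymerized and unpolymerized tubulin; soluble (non-polymerized) and pellet (polymerized) fractions run on SDS-PAGE and immunoblotted with monoclonal mouse anti-tubulin antibody.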

[2] = system: SH-SY5Y; assay: Cytotoxicity against SH-SY5Y cells assessed as cell viability after 48 hrs by MTT method; format: functional, cell-based; settings: Homo sapiens
In short: (§1)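 SH-SY5Y human neuroblastoma cells exposed to compounds for 48 h; viability read by MTT; dose–response curves; highest concentration tested 100 μM.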

[3] = system: SH-SY5Y; assay: Cytotoxicity against SH-SY5Y cells assessed as cell viability upto 100 uM after 48 hrs by MTT method; format: functional, cell-based; settings: Homo sapiens; in short: as §1
[4] = system: SH-SY5Y; assay: Cytotoxicity against SH-SY5Y cells assessed as cell viability above 10 uM after 48 hrs by MTT method; format: functional, cell-based; settings: Homo sapiens; in short: as §1

Compound	Activity [1]	IC50 [2] [nM]	Activity [3]	other results
COc1cc([C@@H]2c3cc4c(cc3[C@H](O)[C@H]3COC(=O)[C@H]23)OCO4)cc(OC)c1OC [PODOFILOX]	Active	7	–	–
COc1cc(Cn2nncc2Cc2ccc3c(c2)OCO3)cc(OC)c1OC	–	–	Not toxic	–
CC(=O)O[C@H]1C(=O)[C@@]2(C)[C@H]([C@H](OC(=O)c3ccccc3)[C@]3(O)C[C@H](OC(=O)[C@H](O)[C@@H](NC(=O)c4ccccc4)c4ccccc4)C(C)=C1C3(C)C)[C@]1(OC(C)=O)CO[C@@H]1C[C@@H]2O	inactive	–	–	–
COc1cc(Cc2cnnn2Cc2ccc3c(c2)OCO3)cc(OC)c1OC	–	–	Not toxic	–
COc1ccc(/C=C\c2cc(OC)c(OC)c(OC)c2)cc1O	Active	–	–	–
COc1cc2c(c(OC)c1OC)-c1cc3c(cc1Cc1cnnn1C2)OCO3	–	1100	–	–
COc1cc2c(c(OC)c1OC)-c1cc3c(cc1Cn1nncc1C2)OCO3	–	–	–	Activity [4]: Toxic
COc1cc(C(O)c2cnnn2Cc2ccc3c(c2)OCO3)cc(OC)c1OC (stereo unspecified)	–	–	Not toxic	–
COc1cc(C2c3cc4c(cc3Cn3nncc32)OCO4)cc(OC)c1OC (racemic)	Active	1500	–	–
